ChEMBL document CHEMBL3407460, “Synthesis of novel thiazole-based 8,9-dihydro-7H-pyrimido[4,5-b][1,4]diazepines as potential antitumor and antifungal agents” (2015)
Values after ≈ are worked out from the molar mass of the structure shown.

Key:
Format in all cases: functional
[1] = test system: Cryptococcus neoformans; experiment: Antifungal activity against Cryptococcus neoformans IM 042074 clinical isolate after 48 hrs by broth microdilution method; conditions: IM 042074, 48 h
Outline: (§1)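 Clinical isolates from the Malbrán Institute were grown on Sabouraud-chloramphenicol agar for 48 h at 30 °C, kept on Sabouraud-dextrose agar and subcultured every 15 days. M27-A3 RPMI-1640 microdilution used 1–5 × 10^3 CFU/mL, 48 h at 30 °C, OD405 read, triplicate. Endpoints MIC100, MIC80 and MIC50 were taken from % inhibition dose-response curves.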

[2] = test system: Candida albicans; experiment: Antifungal activity against Candida albicans ATCC 10231 assessed as growth inhibition at 250 ug/ml after 48 hrs by broth microdilution method; conditions: ATCC 10231, 48 h
Outline: (§2)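 CLSI M27-A3 broth microdilution in RPMI-1640. Compound stocks were made in DMSO (final at most 1%) and tested at final levels of 250 to 0.98. Inoculum was 1–5 × 10^3 CFU/mL, incubated 48 h at 30 °C in a moist, dark chamber. Growth and sterility control wells were included.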

[3] = test system: Cryptococcus neoformans; experiment: Antifungal activity against Cryptococcus neoformans ATCC 32264 assessed as growth inhibition at 62.5 ug/ml after 48 hrs by broth microdilution method; conditions: ATCC 32264, 48 h; outline: as §2
[4] = test system: Cryptococcus neoformans; experiment: Antifungal activity against Cryptococcus neoformans IM 983036 clinical isolate after 48 hrs by broth microdilution method; conditions: IM 983036, 48 h; outline: as §1
[5] = test system: Candida albicans; experiment: Antifungal activity against Candida albicans ATCC 10231 assessed as growth inhibition at 62.5 ug/ml after 48 hrs by broth microdilution method; conditions: ATCC 10231, 48 h; outline: as §2
[6] = test system: Cryptococcus neoformans; experiment: Antifungal activity against Cryptococcus neoformans IM 00319 clinical isolate after 48 hrs by broth microdilution method; conditions: IM 00319, 48 h
Outline: (§3)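 Clinical isolates from the Malbrán Institute were grown on Sabouraud-chloramphenicol agar for 48 h at 30 °C, kept on Sabouraud-dextrose agar and subcultured every 15 days. Endpoints MIC100, MIC80 and MIC50 were taken from % inhibition dose-response curves.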

[7] = test system: Cryptococcus neoformans; experiment: Antifungal activity against Cryptococcus neoformans ATCC 32264 assessed as growth inhibition at 7.81 ug/ml after 48 hrs by broth microdilution method; conditions: ATCC 32264, 48 h; outline: as §2
[8] = test system: Cryptococcus neoformans; experiment: Antifungal activity against Cryptococcus neoformans IM 031631 clinical isolate after 48 hrs by broth microdilution method; conditions: IM 031631, 48 h; outline: as §1
[9] = test system: Cryptococcus neoformans; experiment: Antifungal activity against Cryptococcus neoformans IM 972751 clinical isolate after 48 hrs by broth microdilution method; conditions: IM 972751, 48 h; outline: as §1
[10] = test system: Cryptococcus neoformans; experiment: Antifungal activity against Cryptococcus neoformans IM 983040 clinical isolate after 48 hrs by broth microdilution method; conditions: IM 983040, 48 h; outline: as §1
[11] = test system: Cryptococcus neoformans; experiment: Antifungal activity against Cryptococcus neoformans IM 961951 clinical isolate after 48 hrs by broth microdilution method; conditions: IM 961951, 48 h; outline: as §1
[12] = test system: Cryptococcus neoformans; experiment: Antifungal activity against Cryptococcus neoformans IM 052470 clinical isolate after 48 hrs by broth microdilution method; conditions: IM 052470, 48 h; outline: as §3
[13] = test system: Candida albicans; experiment: Antifungal activity against Candida albicans ATCC 10231 assessed as growth inhibition at 3.9 ug/ml after 48 hrs by broth microdilution method; conditions: ATCC 10231, 48 h; outline: as §2
[14] = test system: Candida albicans; experiment: Antifungal activity against Candida albicans ATCC 10231 assessed as growth inhibition at 125 ug/ml after 48 hrs by broth microdilution method; conditions: ATCC 10231, 48 h; outline: as §2
[15] = test system: Candida albicans; experiment: Antifungal activity against Candida albicans ATCC 10231 assessed as growth inhibition at 7.81 ug/ml after 48 hrs by broth microdilution method; conditions: ATCC 10231, 48 h; outline: as §2
[16] = test system: Cryptococcus neoformans; experiment: Antifungal activity against Cryptococcus neoformans ATCC 32264 assessed as growth inhibition at 3.9 ug/ml after 48 hrs by broth microdilution method; conditions: ATCC 32264, 48 h; outline: as §2
[17] = test system: Cryptococcus neoformans; experiment: Antifungal activity against Cryptococcus neoformans IM 031706 clinical isolate after 48 hrs by broth microdilution method; conditions: IM 031706, 48 h; outline: as §3
[18] = test system: Cryptococcus neoformans; experiment: Antifungal activity against Cryptococcus neoformans ATCC 32264 after 48 hrs by broth microdilution method; conditions: ATCC 32264, 48 h
[19] = test system: Cryptococcus neoformans; experiment: Antifungal activity against Cryptococcus neoformans ATCC 32264 assessed as growth inhibition at 15.62 ug/ml after 48 hrs by broth microdilution method; conditions: ATCC 32264, 48 h; outline: as §2
[20] = test system: Candida albicans; experiment: Antifungal activity against Candida albicans ATCC 10231 assessed as growth inhibition at 31.25 ug/ml after 48 hrs by broth microdilution method; conditions: ATCC 10231, 48 h; outline: as §2
[21] = test system: Cryptococcus neoformans; experiment: Antifungal activity against Cryptococcus neoformans ATCC 32264 assessed as growth inhibition at 31.25 ug/ml after 48 hrs by broth microdilution method; conditions: ATCC 32264, 48 h; outline: as §2
[22] = test system: Candida albicans; experiment: Antifungal activity against Candida albicans ATCC 10231 assessed as growth inhibition at 15.62 ug/ml after 48 hrs by broth microdilution method; conditions: ATCC 10231, 48 h; outline: as §2
[23] = test system: Cryptococcus neoformans; experiment: Antifungal activity against Cryptococcus neoformans ATCC 32264 assessed as growth inhibition at 250 ug/ml after 48 hrs by broth microdilution method; conditions: ATCC 32264, 48 h; outline: as §2
[24] = test system: Cryptococcus neoformans; experiment: Antifungal activity against Cryptococcus neoformans ATCC 32264 assessed as growth inhibition at 125 ug/ml after 48 hrs by broth microdilution method; conditions: ATCC 32264, 48 h; outline: as §2
[25] = test system: Cryptococcus neoformans; experiment: Antifungal activity against Cryptococcus neoformans IM 972724 clinical isolate after 48 hrs by broth microdilution method; conditions: IM 972724, 48 h; outline: as §1

Question: For `Nc1nc(N)c2c(n1)NC(c1sc(Cl)nc1Cl)CC(c1ccc(Cl)cc1)=N2` (stereo not drawn), which MFC [1] is on record?
Answer: 62.5 µg/mL (≈ 142 µM)

Question: And the MIC50 [1]?
Answer: 15.6 µg/mL (≈ 35.4 µM)

Question: What about the MIC80 [1] of the same compound?
Answer: 31.2 µg/mL (≈ 70.8 µM)

Question: What about the MIC ([1]; read-out: MIC100) of the same compound?
Answer: 31.2 µg/mL (≈ 70.8 µM)

Question: What about the inhibition at 250 µg/mL [2] of the same compound?
Answer: 100%

Question: And the inhibition at 62.5 µg/mL [3]?
Answer: 40.5%

Question: And the MFC [4]?
Answer: 31.2 µg/mL (≈ 70.8 µM)

Question: And the MIC50 [4]?
Answer: 15.6 µg/mL (≈ 35.4 µM)

Question: And the MIC80 [4]?
Answer: 15.6 µg/mL (≈ 35.4 µM)

Question: And the MIC ([4]; read-out: MIC100)?
Answer: 31.2 µg/mL (≈ 70.8 µM)

Question: What about the inhibition at 62.5 µg/mL [5] of the same compound?
Answer: 100%

Question: What about the MFC [6] of the same compound?
Answer: 31.2 µg/mL (≈ 70.8 µM)

Question: What about the MIC50 [6] of the same compound?
Answer: 7.8 µg/mL (≈ 17.7 µM)

Question: And the MIC80 [6]?
Answer: 15.6 µg/mL (≈ 35.4 µM)

Question: And the MIC ([6]; read-out: MIC100)?
Answer: 15.6 µg/mL (≈ 35.4 µM)

Question: And the inhibition at 7.81 µg/mL [7]?
Answer: 3.56%

Question: What about the MFC [8] of the same compound?
Answer: 62.5 µg/mL (≈ 142 µM)

Question: What about the MIC50 [8] of the same compound?
Answer: 7.8 µg/mL (≈ 17.7 µM)

Question: What about the MIC80 [8] of the same compound?
Answer: 15.6 µg/mL (≈ 35.4 µM)

Question: And the MIC ([8]; read-out: MIC100)?
Answer: 31.2 µg/mL (≈ 70.8 µM)

Question: What about the MFC [9] of the same compound?
Answer: 62.5 µg/mL (≈ 142 µM)

Question: What about the MIC50 [9] of the same compound?
Answer: 31.2 µg/mL (≈ 70.8 µM)

Question: What about the MIC80 [9] of the same compound?
Answer: 31.2 µg/mL (≈ 70.8 µM)

Question: And the MIC ([9]; read-out: MIC100)?
Answer: 62.5 µg/mL (≈ 142 µM)

Question: And the MFC [10]?
Answer: 62.5 µg/mL (≈ 142 µM)

Question: And the MIC50 [10]?
Answer: 31.2 µg/mL (≈ 70.8 µM)

Question: What about the MIC80 [10] of the same compound?
Answer: 31.2 µg/mL (≈ 70.8 µM)

Question: What about the MIC ([10]; read-out: MIC100) of the same compound?
Answer: 31.2 µg/mL (≈ 70.8 µM)

Question: And the MFC [11]?
Answer: 62.5 µg/mL (≈ 142 µM)

Question: And the MIC50 [11]?
Answer: 7.8 µg/mL (≈ 17.7 µM)

Question: What about the MIC80 [11] of the same compound?
Answer: 15.6 µg/mL (≈ 35.4 µM)

Question: And the MIC ([11]; read-out: MIC100)?
Answer: 15.6 µg/mL (≈ 35.4 µM)

Question: And the MFC [12]?
Answer: 62.5 µg/mL (≈ 142 µM)

Question: And the MIC50 [12]?
Answer: 15.6 µg/mL (≈ 35.4 µM)

Question: And the MIC80 [12]?
Answer: 31.2 µg/mL (≈ 70.9 µM)

Question: And the MIC ([12]; read-out: MIC100)?
Answer: 62.5 µg/mL (≈ 142 µM)

Question: And the inhibition at 3.9 µg/mL [13]?
Answer: 22.2%

Question: What about the inhibition at 125 µg/mL [14] of the same compound?
Answer: 100%

Question: And the inhibition at 7.81 µg/mL [15]?
Answer: 48.3%

Question: And the inhibition at 3.9 µg/mL [16]?
Answer: 0%

Question: And the MFC [17]?
Answer: 62.5 µg/mL (≈ 142 µM)

Question: And the MIC50 [17]?
Answer: 7.8 µg/mL (≈ 17.7 µM)

Question: What about the MIC80 [17] of the same compound?
Answer: 31.2 µg/mL (≈ 70.8 µM)

Question: And the MIC ([17]; read-out: MIC100)?
Answer: 62.5 µg/mL (≈ 142 µM)

Question: And the MFC [18]?
Answer: 31.2 µg/mL (≈ 70.8 µM)

Question: What about the MIC50 [18] of the same compound?
Answer: 7.8 µg/mL (≈ 17.7 µM)

Question: And the MIC80 [18]?
Answer: 15.6 µg/mL (≈ 35.4 µM)

Question: What about the MIC ([18]; read-out: MIC100) of the same compound?
Answer: 15.6 µg/mL (≈ 35.4 µM)

Question: And the inhibition at 15.62 µg/mL [19]?
Answer: 13.1%

Question: What about the inhibition at 31.25 µg/mL [20] of the same compound?
Answer: 100%

Question: And the inhibition at 31.25 µg/mL [21]?
Answer: 30.5%

Question: And the inhibition at 15.62 µg/mL [22]?
Answer: 100%

Question: And the inhibition at 250 µg/mL [23]?
Answer: 78.7%

Question: What about the inhibition at 125 µg/mL [24] of the same compound?
Answer: 58.2%

Question: What about the MFC [25] of the same compound?
Answer: 31.2 µg/mL (≈ 70.8 µM)

Question: What about the MIC50 [25] of the same compound?
Answer: 7.8 µg/mL (≈ 17.7 µM)

Question: What about the MIC80 [25] of the same compound?
Answer: 15.6 µg/mL (≈ 35.4 µM)

Question: And the MIC ([25]; read-out: MIC100)?
Answer: 15.6 µg/mL (≈ 35.4 µM)
